AI-2 QS mod: modulators of Vibrio harveyi AI-2 quorum sensing system; activity change, % at 7.5 µM; Vibrio harveyi JMH597 AI-2 luminescence/OD600 ratio, 9 h; hits give low values; strain lacks LuxN and CqsS sensors; 0 = neutral-control median; 300,000 tested, 0.4% active; in the data active means activity change below about -75%, passing the limit was not always enough;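 further: luminescence divided by OD600 gain over 9 h not by final OD600 alone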
Rce1 inhib: yeast Ras-converting enzyme inhibition | 290,000 tested, 0.27% active | calls only | yeast membranes, quenched prenylated peptide cleavage fluorescence | Q03530;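 active means fall in fluorescence gain of 50% or more versus controls, with final raw signal at or below 3038400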;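 further: plate controls were neutral control wells for no effect and wells lacking membranes for full effect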
Target sequence (Q03530 whole entry, looked up): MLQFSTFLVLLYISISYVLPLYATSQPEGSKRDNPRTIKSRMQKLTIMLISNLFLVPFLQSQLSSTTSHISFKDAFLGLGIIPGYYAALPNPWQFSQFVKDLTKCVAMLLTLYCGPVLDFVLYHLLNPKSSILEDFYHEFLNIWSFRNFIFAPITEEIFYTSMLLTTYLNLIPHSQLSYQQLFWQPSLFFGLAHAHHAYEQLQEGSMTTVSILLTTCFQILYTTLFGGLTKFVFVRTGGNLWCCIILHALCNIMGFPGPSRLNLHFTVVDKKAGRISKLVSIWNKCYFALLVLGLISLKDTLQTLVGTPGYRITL
CAL PDZ FP-1: blocks peptide binding to the human CAL PDZ domain. purified CAL PDZ, TMR-peptide fluorescence polarization, 1 h. inhibition, % at 24.9 µM. 300,000 tested, 0.92% active. AID 602252;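 active means mean inhibition of at least 30% with at least half of replicates also reaching 30%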;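 further: 0% = DMSO neutral control and 100% = excess unlabeled competitor peptide PRC23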
ARNT TACC3 PPI: disrupts binding between human ARNT and TACC3; inhibition, % at 9.99 µM; Q9Y6A5; 390,000 tested, 0.66% active; AlphaScreen His-ARNT PAS-B/GST-TACC3 binding, luminescence; TACC3 fragment carries E629A point mutation;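 active means mean inhibition of replicates at least 50% and at least half of replicates each reaching 50%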;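 further: 0% = complete ARNT plus TACC3 wells and 100% = ARNT alone without TACC3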
CAL PDZ FP-2: inhibitors of human CAL PDZ peptide binding | Q9HD26 | purified CAL PDZ, TMR-peptide fluorescence polarization, 1 h | inhibition, % at 20 µM | 330,000 tested, 0.02% active | AID 504414;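 active means highest replicate inhibition of at least 40%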;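 further: plate controls were DMSO neutral control wells for no effect and unlabeled competitor peptide control wells for full effect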
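Material – purified CerCALP PDZ construct · Detection – FP readout, S and P plane fluorescence · Measure – percent inhibition from loss of millipolarization · Controls – unlabelled peptide for full inhibition, DMSO wells as neutral · Probe or stimulus – TMR-labelled reporter peptide T*-PRC34 bound in PDZ groove · Times – 1 h at RT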
* = called active by the depositor; i = inactive; ? = inconclusive; · = not tested or not shown; + = active, no number. In the library only some 1.7% were active in any assay of this set; here they are far more common.

SMILES | AI-2 QS mod | Rce1 inhib | CAL PDZ FP-1 | ARNT TACC3 PPI | CAL PDZ FP-2
COc1ccc2c(c1)[nH]c1c(=O)n(CCN3CCOCC3)cnc12 | 22.9 | i | -7.6 | 28.1 | -1.8
Cc1cc(SCc2cccc(Cl)c2)nc(=O)[nH]1 | 69.2 | i | 54.9* | 2.5 | -1.7
O=C([C@H]1[C@H](CO)[C@H]2Cn3c(cccc3=O)[C@H]2N1CCC(F)(F)F)N1CCCCC1 | · | · | · | + | ·
O=C(O)Cc1ccc(NC(=O)COc2ccc3ccccc3c2)cc1 | 17.1 | i | -5.4 | 12.7 | -0.5
Cc1ccc(C(=O)Cn2nnc(-c3ccccc3)n2)cc1 | -92.3* | i | -3.3 | -0.3 | -0.1
CCc1cc(C(=O)Nc2ncccc2O)sc1C | 26.1 | i | -3.2 | 12.1 | -2.4
O=C(O)CCC(=O)c1ccc(-c2ccccc2)cc1 | 49.6 | + | 1.4 | -8.9 | -0.4
O=c1cnnc(N/N=C/c2ccc3c(c2)OCO3)[nH]1 | 15.2 | i | -5.1 | 15.2 | 0.4
CCOc1ccc(/C=N/OCC(=O)Nc2cc(S(=O)(=O)N3CCOCC3)ccc2OC)cc1 | 11.2 | i | 46.7* | -2.6 | ·
CCn1cc(/C=C(\NC(=O)c2ccccc2Cl)C(=O)N2CCOCC2)c2ccccc21 | 3.2 | + | 0.6 | -14.4 | -1.1
Oc1[nH]c2ccccc2c1N=Nc1ccccn1 | · | · | 2.8 | 0.3 | -1.6
COc1ccccc1NC(=O)CC1C(=O)Nc2c1c(=O)n(C)c(=O)n2C (centres undefined) | 3.0 | i | 0.3 | -6.9 | ·
COc1cc(C(=O)OCC(=O)Nc2ccc(SC(F)F)cc2)cc(OC)c1OC | 1.0 | + | -6.5 | -3.8 | -0.8
COc1ccc(-c2ccc3oc(-c4ccc(OC)cc4)c(-c4ccc(OC)cc4)c3c2)cc1 | 19.6 | + | -1.0 | -14.0 | 0.2
COc1nc(-c2ccccc2)ccc1-c1noc(-c2ccccc2F)n1 | 28.7 | + | -1.2 | -4.1 | 0.3
CCCS(=O)(=O)c1c(S(=O)(=O)CCC)c2ccc(C(C)=O)cn2c1C(=O)OC | 9.0 | i | -0.2 | -3.1 | -0.3
OCCCNc1ncnc2sc(-c3ccccc3)cc12 | 19.2 | + | 11.0 | 14.9 | -3.5
Cn1ncc(=S)[nH]c1=S | · | · | 84.6* | -2.8 | 0.1
COc1ccc(/C(C)=N/NC(=O)Cc2c(C)nc(C)[nH]c2=O)cc1 | 38.4 | i | -0.8 | -20.0 | 1.0
CC(=O)N(C)C[C@@H]1Oc2cc(-c3ccc(C)cc3)ccc2S(=O)(=O)N([C@@H](C)CO)C[C@@H]1C | · | · | · | -6.6 | ·
O=C(CSc1cccc[n+]1[O-])Nc1ccc(Cl)cc1F | · | · | -2.4 | -2.2 | -0.6
COc1cc(OC)cc(C(=O)NCC2CCCN(C(=O)c3oc(C)cc3C)C2)c1 (centres undefined) | 8.2 | i | 46.2* | -11.8 | -0.5
CCCCC(=O)NC(=S)NNC(=O)c1ccc(OC)cc1 | ? | i | 2.9 | 53.9* | 0.8
COCC(C)n1c(C)cc(C(=O)Cn2nc(C(=O)O)c3ccccc3c2=O)c1C (centres undefined) | 13.8 | i | 37.4* | 0.3 | -0.9
Brc1cccc(OCCSc2ncccn2)c1 | -81.9* | i | 5.3 | -6.3 | -0.9
SMILES | AI-2 QS mod | Rce1 inhib | CAL PDZ FP-1 | ARNT TACC3 PPI | CAL PDZ FP-2
COc1ccc(C(CNC(=O)COc2cc(C)c(Cl)c(C)c2)N2CCCCC2)cc1 (centres undefined) | 8.6 | + | -5.2 | -3.2 | -2.8
CCC/C(=C1/c2ccccc2C(=O)N1c1ccccc1)c1ccc2c(c1)OCO2 | · | · | -2.1 | 7.2 | 0.4
O=C(O)c1cccc(Cn2c(Cl)c(/C=N/NC(=O)c3cc4ccccc4cc3O)sc2=O)c1 | 23.0 | i | 46.7* | 16.0 | ·
Cc1cc(=O)n2c3ccccc3n(CC(O)CN3CCOCC3)c2c1C#N (centres undefined) | 12.8 | i | 0.1 | -3.2 | -0.7
CN(C)S(=O)(=O)c1ccc(NC(=S)NC(=O)C2CCC2)cc1 | -76.2* | i | -3.1 | -5.7 | 1.3
O=C(COC(=O)c1cccc(O)c1)Nc1nnc(-c2ccccc2)o1 | 42.1 | i | -3.4 | 60.0* | -1.3
CC(=O)c1ccc(N2CCN(C(=O)c3ccco3)C(C)C2)c(F)c1 (centres undefined) | 29.4 | i | 6.0 | · | -4.0
Cc1ccc(Sc2ncnc(N)c2[N+](=O)[O-])cc1 | 26.2 | i | -2.1 | -3.8 | 0.3
Cc1noc(C)c1NC(=O)N(C)C[C@@H]1OCCCC[C@H](C)Oc2ccc(NC(=O)NC3CCCCC3)cc2C(=O)N([C@@H](C)CO)C[C@@H]1C | · | · | · | 3.9 | ·
C/C=C/c1ccc(OCCn2nnc3ccccc32)c(OC)c1 | -7.1 | i | -4.5 | -1.8 | -1.0
N/N=C(\c1ccccc1)c1cc(Br)ccc1N | 16.0 | i | 47.4* | 2.2 | ·
CC(=O)Nc1ccc(NC(=O)CSc2nnc(-c3ccc(NS(C)(=O)=O)cc3)n2C)cc1C | 4.3 | i | · | 19.4 | -0.8
CCOc1ccc2nc(SCC(=O)c3ccc(C)s3)sc2c1 | 14.6 | i | -1.7 | · | -3.1
Cc1ccc(C(=O)Nc2ccsc2C(=O)O)cc1 | 17.8 | i | -1.7 | 4.3 | 0.4
S=c1[nH]nc(-c2ccc(Br)o2)n1Cc1ccccc1 | -3.7 | i | · | -6.5 | -0.4
Cc1ccc(NC(=O)c2ccc(S(=O)(=O)N3CCC(C)CC3)cc2)nc1 | 30.4 | i | 47.9* | -3.7 | -0.1
CCC(=O)c1ccc(-c2ccccc2)cc1 | 38.5 | i | -1.4 | -4.7 | -1.4
Cc1ccc(S(=O)(=O)NC(CC(C)C)C(=O)Oc2ccc3c4c(c(=O)oc3c2)CCC4)cc1 (centres undefined) | 5.0 | i | -3.4 | -1.8 | -0.7
O=C(CNc1ccccc1F)N/N=C/C1CC=CCC1 (centres undefined) | 23.5 | i | 57.6* | 2.2 | -2.2
Cc1ccc(-c2nn(CC(=O)NCC3CCCO3)c(=O)c3ccccc23)cc1 (centres undefined) | 13.7 | i | -3.5 | 1.5 | -2.8
CCC(=O)NCc1csc(-c2cccs2)n1 | 3.5 | i | -4.7 | -4.1 | -0.9
Cc1ccc(NC(=O)Cc2ccccc2)cc1S(=O)(=O)N1CCOCC1 | · | · | 30.0* | -4.2 | 0.1
C/C(=N\N1C(=O)CSC1=S)c1ccc(Br)cc1 | 18.0 | i | 43.8* | 2.2 | -1.5
CC1CC(C)CN(c2oc(-c3ccccc3F)nc2C#N)C1 (centres undefined) | 14.7 | i | -3.7 | 25.1 | -0.8
COc1cccc(C2C(C(=O)c3cc4ccccc4o3)=C(O)C(=O)N2CCN(C)C)c1OC (centres undefined) | 13.2 | i | 33.1* | -4.5 | ·
Cc1ccc2nc(SCC(=O)N/N=C/c3ccc(C(=O)O)cc3)cc(C)c2c1 | 15.1 | i | 0.0 | -2.0 | 1.2
CSCCC(NC(=O)c1ccco1)C(=O)NCC(c1ccco1)N1CCCCC1 (centres undefined) | · | · | · | -2.4 | -1.1
